Compound activity as filed in PubChem.
LMPTP block – LMPTP (human) inhibition. recombinant LMPTP-A, OMFP fluorogenic substrate, fluorescence intensity. inhibition, % at 20 µM. 0.22% of 360,000 active. AID 651560;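 active means compounds that cut the enzyme signal by at least half of the control window in the single-dose screen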;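 further: plate controls were DMSO wells with enzyme plus substrate for no effect and substrate without enzyme for full effect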
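Test system: LMPTP-A phosphatase enzyme. Amount: LMPTP-A at 0.625 nM final in the reaction. Reagent: OMFP substrate, 400 µM final. Times: 50 min at room temperature. Signal: endpoint fluorescence intensity from OMFP dephosphorylation. Read-out basis: % inhibition. Benchmarks: no-enzyme and uninhibited controls.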
STEP inh – STEP (human) phosphatase inhibition | P54829 | recombinant STEP, OMFP fluorogenic substrate, fluorescence | inhibition, % at 20 µM | 0.25% of 360,000 active | AID 588621;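 active means inhibition at 20 µM, scaled per plate between control wells, above about 37%, limit read from the data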;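 further: 0% = DMSO with enzyme and substrate and 100% = substrate only without enzyme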
Target sequence (P54829 whole entry, looked up): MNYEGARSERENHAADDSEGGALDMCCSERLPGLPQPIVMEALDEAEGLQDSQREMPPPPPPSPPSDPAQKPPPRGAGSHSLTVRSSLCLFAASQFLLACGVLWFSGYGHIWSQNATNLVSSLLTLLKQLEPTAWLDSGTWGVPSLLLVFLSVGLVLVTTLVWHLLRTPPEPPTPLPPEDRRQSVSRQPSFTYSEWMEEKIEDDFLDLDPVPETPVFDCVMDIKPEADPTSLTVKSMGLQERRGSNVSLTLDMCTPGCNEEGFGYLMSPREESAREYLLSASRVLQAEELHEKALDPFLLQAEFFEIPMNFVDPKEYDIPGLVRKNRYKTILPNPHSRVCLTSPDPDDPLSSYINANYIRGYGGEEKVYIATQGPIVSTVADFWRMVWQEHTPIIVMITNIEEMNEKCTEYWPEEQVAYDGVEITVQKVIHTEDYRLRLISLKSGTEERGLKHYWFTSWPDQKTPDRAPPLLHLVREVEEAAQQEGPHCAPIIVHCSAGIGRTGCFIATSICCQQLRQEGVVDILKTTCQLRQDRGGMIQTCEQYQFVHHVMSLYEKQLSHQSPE
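Also added – OMFP at 25 µM · Test system – STEP tyrosine phosphatase · Technique – FITC-channel fluorescence of OMFP product · Schedule – 20 min at room temperature, dark · Evaluation – control-normalized % inhibition with plate pattern correction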
DNMT1 block – DNMT1 (human) enzyme inhibition. P26358. DNMT1 molecular beacon, Hinp1I cleavage, fluorescence. inhibition (reported as % activation of signal), % at 10 µM. 0.83% of 360,000 active. AID 588458; in the data active means inhibition above about 50%
HKDC1 inhibitor – blocks human hexokinase HKDC1 activity; recombinant HKDC1, G6PDH/diaphorase resazurin coupled fluorescence; inhibition, % at 20 µM; 0.16% of 340,000 active; AID 493160;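 active means inhibition above about 35% when tested at 20 µM, limit read from the data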;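 further: plate controls were DMSO wells with enzyme for no effect and DMSO wells lacking enzyme for full effect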
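Test system: recombinant HKDC1 (HK5) hexokinase enzyme, produced in-house / Doses: 20 µM test compound, 1% DMSO / Timing: 90 min, room temperature / Detection: G6PDH/diaphorase-coupled fluorescence, 1 mM NADP, 100 µM resazurin, 525/613 nm / Control set: DMSO wells with and without enzyme mix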
Scp1 inh – blocks human Scp-1 phosphatase activity; inhibition, % at 20 µM; 0.88% of 340,000 active; Recombinant Scp1, phosphopeptide, malachite green phosphate absorbance; AID 493091;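 active means inhibition above about 50% at 20 µM, limit read from the data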;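 further: plate controls were DMSO wells with enzyme for no effect and wells lacking enzyme for full effect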
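Incubation: 45 min enzyme reaction at room temperature / System: truncated SCP-1 phosphatase (76-261aa) / Reagent: Phospho 17-mer peptide substrate / Buffer or medium: Acidic Tris acetate buffer with magnesium and detergent / Signal: absorbance at 630 nm / Doses: one concentration, 20 µM, with 1.0% DMSO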
SUMO1 PPI mod – SUMO1-SIM interaction modulation; 0.33% of 360,000 active; inhibition, % at 20 µM; P63165; AID 602429; SUMO1 binding to a labelled peptide, TR-FRET, 1 h; in the data active means inhibition above about 37%
Target sequence (P63165 whole entry, looked up): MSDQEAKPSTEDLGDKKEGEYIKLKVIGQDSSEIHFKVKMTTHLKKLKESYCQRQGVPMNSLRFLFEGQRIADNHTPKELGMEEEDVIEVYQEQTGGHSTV
Beacon interf DR – shows spectral interference in the DNMT1 beacon assay. IC50, µM. 200 tested, under 10 active. molecular beacon fluorescence, spectral interference counter-screen. shares compounds with DNMT1 block. AID 602382; call rule not given here
DNMT1 confirm – DNMT1 inhibition confirmation, single concentration | inhibition, % at 10 µM | AID 602385 | 8% of 2,300 active | shares compounds with DNMT1 block | DNMT1 molecular beacon HinP1I cleavage, fluorescence;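 active means average inhibition of at least 30% in the single-concentration confirmation test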
Beacon interf – beacon fluorescence artifact counter-screen. shares compounds with DNMT1 block. DNMT1 molecular beacon spectral interference counterscreen, fluorescence 485/520. activation (fluorescence interference), % at 10 µM. 1% of 2,300 active;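 active means activation of at least 30% at 10 µM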;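 further: DNMT1 catalytic domain with a HinP1I cleavage step and a FAM/dabcyl DNA beacon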
Active calls of the source: *; x = not tested or not shown; + = active, no number. Compounds with a hit are over-represented: about 1.8% of the library has one in this group of screens.

SMILES	LMPTP block	STEP inh	DNMT1 block	HKDC1 inhibitor	Scp1 inh	SUMO1 PPI mod	DNMT1 confirm	Beacon interf	others
O=C1OC(c2ccc(Br)cc2)=N/C1=C\c1ccco1	1	4	2	6	3	-4	x	x
COC(=O)c1ccccc1NC(=O)CCS(=O)(=O)c1ccc(Br)cc1	4	22	90*	-6	80*	32	95*	6	Beacon interf DR=>99
O=C(O)c1ccc(-c2ccc(/C=C3\NC(=O)N(Cc4ccc(Cl)cc4)C3=O)o2)cc1Cl	10	49*	88*	6	81*	25	60*	-1	Beacon interf DR=>99
Cn1c(=O)c2cc(S(=O)(=O)NC(C(=O)Nc3cccc(F)c3)c3ccccc3)ccc2n(C)c1=O (stereo not drawn)	0	-8	83*	2	-7	4	1	4
CCCS(=O)(=O)Nc1ccc(Nc2c3ccccc3nc3ccccc23)c(OC)c1	34	7	12	9	2	-26	x	x
CCc1nc(NCc2cccs2)c2nnn(Cc3ccccc3)c2n1	-3	4	67*	x	x	1	0	4
CC(C)(C)OC(=O)N/N=C/c1cc(N=Nc2ccccc2)ccc1O	3	-2	1	-8	-12	0	x	x
Cc1cc(C)nc(Nc2ccc(Br)cc2C(=O)O)n1	0	1	55*	2	-9	5	3	6
COc1ccccc1NC(=O)NNC(=O)COc1ccc2ccccc2c1	0	0	-2	4	1	2	x	x
COc1cc2ccccc2cc1C(=O)Nc1ccc(Cl)cn1	0	0	2	-7	-4	-13	x	x
COC(=O)c1cccc(Nc2cc(C)nc(-c3ccccc3O)n2)c1	2	-3	-15	-1	-5	32	x	x
CCN(CC)S(=O)(=O)c1cc(NS(=O)(=O)c2ccccc2)ccc1C	2	0	75*	2	-2	1	4	4
Cc1nn(-c2ccccc2)c(Cl)c1/C=N/Nc1ccc(S(=O)(=O)Nc2ccccc2C(=O)O)cc1[N+](=O)[O-]	43	8	100*	-1	0	21	82*	-10	Beacon interf DR=>99
Cc1ccc(NC2CCCCC2NS(=O)(=O)c2ccc(Cl)cc2)cc1 (stereo not drawn)	1	-2	-3	9	1	-3	x	x
O=c1[nH]c(C(Cl)Cl)nc2sc3c(c12)CCN(Cc1ccccc1)C3	77*	0	87*	22	-2	25	18	3
OC(c1ccccc1)C(Nc1ccccn1)c1ccccc1 (stereo not drawn)	-1	-1	55*	-5	1	0	2	8
CCNc1ccc(Br)cc(C(=O)/C=C/c2ccc(Cl)cc2)c1=O	22	2	66*	12	-17	20	4	1
CC1(C)Cc2c(sc(NC(=O)/C=C/C(=O)O)c2C#N)CO1	-3	-1	2	-5	0	1	x	x
O=c1cccc(-c2cccc3ccccc23)o1	0	x	x	x	x	-27	x	x
CCOc1ccc2noc3c2c1C(=O)c1ccccc1-3	-27	-158	+	8	-8	-17	140*	134*
Nc1cccc(N2C(=O)c3cccc4c(N)ccc(c34)C2=O)c1	-2	-32	40	5	-8	-68	x	x
COc1cc(/C=C2\SC(=O)N(Cc3ccc(Cl)cc3)C2=O)cc([N+](=O)[O-])c1O	51*	65*	89*	17	59*	105*	19	-11	Beacon interf DR=>99
COc1ccc(-c2csc(NC(=O)C3CCN(c4ncnc5sc(C)c(C)c45)CC3)n2)cc1OC	4	-2	-8	0	8	10	x	x
CCCCCCSc1ccc(-c2nc3ccc(Cl)cn3c2NCCCC)cc1OC	2	-2	79*	2	5	-1	1	2
Cc1ccc(NC(=O)c2c(C(F)(F)F)nn(C)c2Cl)cc1C	0	1	0	-8	-7	2	x	x
SMILES	LMPTP block	STEP inh	DNMT1 block	HKDC1 inhibitor	Scp1 inh	SUMO1 PPI mod	DNMT1 confirm	Beacon interf	others
COc1ccc(S(=O)(=O)NC2CC(=O)N(c3ccccc3)C2)cc1C (stereo not drawn)	1	-2	2	-3	-6	-3	x	x
COc1ccc(NC(=S)N(CCN2CCOCC2)C2CCN(C(C)=O)CC2)cc1Cl	-2	16	2	-6	6	5	x	x
COc1ccccc1NC(=O)C(C)OC(=O)C(C)SCC(=O)Nc1ccc(C)cc1 (stereo not drawn)	0	1	-1	0	-1	2	x	x
O=C(c1ccc2c(=O)n3c(nc2c1)CCC3)N1CCN(S(=O)(=O)c2cccc(F)c2)CC1	-1	0	79*	-4	-5	4	-10	3
CN(C)c1ccc(CCc2ccc(N)cc2)cc1	0	1	-3	-2	-3	-1	x	x
CC(C)CSc1n[nH]c(=S)s1	7	2	3	-3	4	-1	x	x
CC(C)(C)OC(=O)C[C@@H]1C/C=C\C[C@@H](CC(=O)NCCO)C(=O)NC[C@H](c2ccccc2)OC1=O	-3	-4	5	-9	-3	6	x	x
O=C(O)CN1C(=O)/C(=C/c2ccc(N3CCCCC3)o2)SC1=S	0	32	18	2	45	-12	x	x
Cc1ccc(SCC(=O)OCC(=O)NC2(C#N)CCCCC2)cc1	0	0	-2	9	-8	-4	x	x
CC(C)COc1ccc(-c2nn(-c3ccccc3)cc2/C=C2/SC(=S)N(CC(=O)O)C2=O)cc1	38	9	65*	4	11	21	67*	-9	Beacon interf DR=>99
Cc1ccc(Cn2c(/C=C/c3ccco3)nc3ccccc32)cc1	8	0	76*	2	6	-3	3	2
N#Cc1c(SCC(=O)Nc2ccccc2C(F)(F)F)sc2c(O)cc(=O)[nH]c12	1	6	5	4	23	2	x	x
O=C(NCCc1ccccc1O)c1cc2c(cc1[N+](=O)[O-])OCO2	-1	-2	43	0	0	-33	1	5
C/C(=N\NC(=O)c1cc(-c2cccc(OC(C)C)c2)nc2ccccc12)c1cccnc1	0	3	-3	4	-2	-6	x	x
C[C@@H]1CN([C@@H](C)CO)C(=O)CCCn2cc(nn2)CO[C@H]1CN(C)S(=O)(=O)c1ccc(C#N)cc1	-2	-2	3	x	x	8	x	x
CCOc1cc(/C=C2\C(=O)N(c3nc(-c4ccc(Br)cc4)cs3)N=C2c2ccccc2)ccc1O	10	4	96*	29	-16	21	93*	-5	Beacon interf DR=>99
